Compounds with a hit are over-represented: about 2% of the library has one in this group of screens.
HNF4A DNA FP = change in binding of human HNF4A to DNA, primary screen, biochemical, fluorescence polarization, FITC-DNA | 1 h | actives 0.3% (n = 360,000) | AID 1224865, 2016 | Hepatocyte nuclear factor 4-alpha (Homo sapiens), P41235 | activity change, % at 10 µM; in the data active means activity change above about 30%, passing the limit was not always enough
CSN inh = inhibitors of CSN-mediated cullin deneddylation, primary screen, biochemical, fluorescence polarization, uHTS; COP9 signalosome complex subunit 5 (Homo sapiens), Q92905; Purified CSN, SCF-Nedd8-OG deneddylation; inhibition, % at 12.5 µM; actives 0.38% (n = 360,000); AID 651999, 2013;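 active means pattern-corrected inhibition above about 35%, with an unprinted fluorescence ratio check between 0.5 and 1.5, limit read from the data, passing the limit was not always enough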;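 further: 0% = enzyme with substrate and 100% = substrate without enzyme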
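Material: purified human Csn5 enzyme expressed in HEK293T cells / Medium: Tris buffer pH 7.5, NaCl, DTT, Tween-20, trehalose, ovalbumin / Compound dosing: 12.5 µM single point / Schedule: 90 min incubation of compound, enzyme and substrate at room temperature / Signal: fluorescence polarization of the substrate / Control set: no-enzyme wells high, enzyme-with-substrate wells low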
SENP1 FRET inh = human SENP1 catalytic domain inhibitors, primary screen, biochemical, FRET, uHTS | recombinant SENP1 catalytic domain, CyPet-SUMO1-YPet FRET cleavage | inhibition, % at 10 µM | actives 0.21% (n = 360,000);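 active means inhibition at least 30% at 10 µM, raw YFP signal under a set limit, fluorescence ratio 0.5 to 1.5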;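 further: 0% = enzyme with DMSO and 100% = no enzyme wells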
Target sequence (Q9P0U3 419-644 limits assumed): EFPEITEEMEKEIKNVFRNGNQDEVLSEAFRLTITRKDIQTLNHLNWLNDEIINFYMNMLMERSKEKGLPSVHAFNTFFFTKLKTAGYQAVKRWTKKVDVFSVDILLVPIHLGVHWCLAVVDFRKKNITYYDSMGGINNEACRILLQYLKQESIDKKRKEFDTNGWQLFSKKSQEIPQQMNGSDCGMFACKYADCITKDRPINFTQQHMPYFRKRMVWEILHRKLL
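system = hSENP1 catalytic domain, recombinant | reagent = SFCypet-SUMO1-SFYpet substrate at 25 nM | doses = one dose per compound, 10 µM, 0.5% DMSO | incubation = enzyme reaction for 50 min at room temperature, dark | measured by = FRET, CFP and YFP emission | controls = no-enzyme low, enzyme-DMSO high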
TPT1 inhibitor = Candida albicans TPT1 enzyme inhibitors, primary screen, biochemical, fluorescence polarization; actives 0.81% (n = 300,000); inhibition, % at 5 µM; AID 1962, 2009; recombinant caTPT1, FP RNA substrate dephosphorylation;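 active means inhibition above the mean of all tested compounds plus 3 SD, set per screening campaign, cut at about 24% in these data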;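 further: plate controls were DMSO alone for no effect and ferristatin control at 100 nM for full effect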
Rpn11 block = Rpn11 (PSMD14) deubiquitinase inhibitors, primary screen, biochemical, fluorescence polarization, uHTS | 26S proteasome non-ATPase regulatory subunit 14 (Homo sapiens), O00487 | human 26S proteasome, Ub4-pepOG fluorescence polarization; 20S core pre-blocked with epoxomicin | inhibition, % at 20 µM | actives 0.59% (n = 360,000);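 active means inhibition at 20 µM, scaled to each plate's controls, above about 33%, limit read from the data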
ATG4B inhibitor = ATG4B protease inhibitors, primary screen, biochemical, fluorescence, uHTS; ATG4B cleavage of LC3-PLA2, NBD-HPC fluorescence, 1 h; inhibition, % at 8.33 µM; actives 0.51% (n = 340,000); in the data active means inhibition above about 40%
caTPT1 confirm = Candida albicans TPT1 inhibitors, confirmation, biochemical, fluorescence polarization, triplicate; AID 2149, 2009; inhibition, % at 5 µM; recombinant caTPT1, RNase T1 coupled; actives 74% (n = 2,400); shares compounds with TPT1 inhibitor;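 active means inhibition above the primary screen limit, the mean inhibition of all tested compounds plus 3 SD, cut at about 25% in these data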
RNase T1 inh = RNase T1 inhibitors, counter-screen for TPT1 inhibitor project, biochemical, fluorescence polarization | inhibition, % at 5 µM | shares compounds with TPT1 inhibitor | RNase T1 cleavage, 1536-well | actives 83% (n = 2,400);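 active means inhibition above the solvent-only control well mean plus 3 SD, limit set per screening run, cut at about 23% in these data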;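 further: plate controls were DMSO wells with enzyme for no effect and wells without RNase T1 for full effect; inhibitors block cleavage so intact labeled substrate keeps polarization high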
Target sequence (P00651 whole entry, looked up): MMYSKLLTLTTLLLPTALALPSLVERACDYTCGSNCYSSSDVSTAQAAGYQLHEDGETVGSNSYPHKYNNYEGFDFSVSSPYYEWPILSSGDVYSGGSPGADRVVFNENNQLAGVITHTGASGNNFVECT
* marks the source's active call; other numbers are inactive results; . = not tested or not shown; + = active, no number.

SMILES	HNF4A DNA FP	CSN inh	SENP1 FRET inh	TPT1 inhibitor	Rpn11 block	ATG4B inhibitor	caTPT1 confirm	RNase T1 inh
Cc1nn(C)cc1/C=C1\SC(=S)NC1=O	-3	0	-9	-1	4	2	.	.
C[C@H]1CN([C@@H](C)CO)C(=O)CCCn2cc(nn2)CO[C@@H]1CN(C)S(=O)(=O)c1ccc(C#N)cc1	3	-3	2	.	-3	.	.	.
Cc1ccc(NC2CCCN(C(=O)CN3C(=O)CSC3=O)C2)cc1C (stereo not given)	2	-1	0	0	-4	-2	.	.
COc1ccc(NC(=O)c2cc(-c3ccccc3)on2)cc1	4	4	2	-3	3	0	.	.
COc1ccc(-n2c(O)c(/C=N/NS(=O)(=O)c3cccc([N+](=O)[O-])c3)c3ccccc3c2=O)cc1OC	114	30	-15	70*	.	6	115*	118*
Cc1oc(-c2ccc(-c3ccccc3)cc2)nc1CN(CCO)C(C)C	1	-2	-2	-6	3	16	.	.
N#Cc1ccsc1NC(=O)c1cccc(-n2cnnn2)c1	42*	38*	11	48*	.	-3	51*	64*
COc1ccc(C(=O)Nc2cc(C(C)=O)c(/C=C/N(C)C)oc2=O)cc1	117*	52*	-33	114*	.	-4	125*	130*
C=CCOC(=O)C1=C(C)NC(SCC(=O)NC(=O)OCC)=C(C#N)C1c1cccnc1 (stereo not given)	-8	1	-47	25*	9	-10	23	31*
COc1cc(OC)cc(C(=O)NC(=S)N2CCCCCC2)c1	1	0	0	43*	-1	-7	2	4
Cc1nnc(N/N=C/c2ccco2)n1N	1	-4	2	70*	4	-6	11	17
CSc1nsc(/C=C/Nc2ccc(O)cc2C)c1C#N	111	17	-24	26*	.	8	22	33*
Cn1c(-c2c(N)n(-c3ccccc3)c3nc4ccccc4nc23)nc2ccccc21	8	-11	-30	40*	11	7	43*	52*
O=C(Nc1sccc1C(=O)NCc1ccco1)c1cccnc1	9	9	2	24*	33	-11	42*	56*
CC1=C(C(=O)N2CCCCCC2)CC(CC(=O)NCCN2CCOCC2)C(=O)N1CCCN1CCCC1=O (stereo not given)	-3	-1	-2	.	.	.	.	.
O=C1N/C(=N\S(=O)(=O)c2ccccc2)S/C1=C\c1cc([N+](=O)[O-])ccc1O	14	32	26	76*	.	15	78*	83*
CN1CCc2c(sc3c2C(=O)NC(/C=C\c2ccccc2)N3)C1 (stereo not given)	9	19	-41	22	.	-10	.	.
CCCc1nc2ccc([N+](=O)[O-])cc2[nH]1	4	1	1	29*	-2	-2	4	7
Cn1c(=O)c2cc(NC(=O)Nc3cccnc3)ccc2n1-c1ccc(C(C)(C)C)cc1	-3	0	-7	.	6	.	.	.
COc1ccc(N2CCN(C(=O)c3ccc4c(c3)NC(=O)C(CSCc3c(F)cccc3Cl)N4)CC2)cc1 (stereo not given)	.	.	.	66*	.	.	12	19

Source: PubChem
